# The source made the active and inactive calls.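 The calls were made as follows, unless noted: active = visually confirmed hit in the image check and inhibition above 20%; inconclusive = visually confirmed hit but inhibition not above 20%; inactive = no visual hit in the image check.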
# Legend:
# [1] = inhibitors of TNFa-induced NFkB p65 translocation, primary screen, imaging, HUVEC, MLSMR starter and 10KST1 sets (AID 438;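 active = inhibition above 20% together with a positive visual image hit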;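 also: compound added about 3h40 before a 20 min TNFalpha stimulation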;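 as to inhibition: signal is the nuclear over cytoplasmic p65 intensity ratio per well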); settings: HUVEC TNFa-induced p65 nuclear translocation; cell count: measured here: nuclei count (cytotoxicity indicator), at 2.08 µM; inhibition: at 2 µM, stronger effect = higher value, 0% TNFa-plus-vehicle, 100% no-TNFa wells
# [2] = inhibitors of mutant huntingtin aggregation, primary screen, imaging, exon1htt(103Q)mCFP cells, high-content imaging (AID 483;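 active = visual image review flags a hit and inhibition of aggregation exceeds 20%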;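 also: compound exposure lasted 3 days before fixation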;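 as to nuclei count: percent of the per-plate median nuclei count of sample wells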); settings: exon1htt(103Q)mCFP cell line, aggregate imaging, at 2 µM; inhibition of aggregation: stronger effect = higher value; nuclei count: measured here: cell count, toxicity
# [3] = inhibitors of E-selectin induction by TNFa, primary screen, imaging, HUVEC, immunofluorescence, MLSMR starter and 10KST1 sets (AID 487); settings: HUVEC TNFalpha-induced E-selectin immunofluorescence imaging, at 2 µM; inhibition: stronger effect = higher value; nuclei count: measured here: cell number, toxicity;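 as to inhibition: signal is fraction of cell area covered by stained E-selectin grains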;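 as to nuclei count: 100% = median nuclei count of all wells on the same plate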
# [4] = target: Voltage-gated potassium channel subunit beta-2 (Rattus norvegicus) (UniProt P62483); assay: KvBeta enzyme negative modulators, primary screen, biochemical, NADPH fluorescence (AID 622;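 active = fluorescence slope higher than the sample average by over 3 SD, cut at about -0.22 in these data, passing the limit was not always enough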;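 also: slope of raw intensity against log time taken from 70 to 1610 s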); settings: recombinant KvBeta, 4-cyanobenzaldehyde reduction, at 10 µM, stronger effect = higher value
# Sequence of Voltage-gated potassium channel subunit beta-2 (Rattus norvegicus) (P62483 whole entry, looked up): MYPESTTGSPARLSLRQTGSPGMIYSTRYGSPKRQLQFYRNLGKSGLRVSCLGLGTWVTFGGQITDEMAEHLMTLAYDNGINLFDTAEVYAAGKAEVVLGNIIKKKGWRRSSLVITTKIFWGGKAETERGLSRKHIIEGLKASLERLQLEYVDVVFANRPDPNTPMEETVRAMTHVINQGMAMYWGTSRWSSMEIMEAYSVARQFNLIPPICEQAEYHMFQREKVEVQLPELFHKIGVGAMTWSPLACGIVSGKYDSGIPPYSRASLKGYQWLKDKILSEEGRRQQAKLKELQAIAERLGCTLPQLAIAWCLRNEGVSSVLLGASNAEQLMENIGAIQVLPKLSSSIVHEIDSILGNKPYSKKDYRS
# [5] = target: Voltage-gated potassium channel subunit beta-2 (Rattus norvegicus) (UniProt P62483); assay: KvBeta positive modulators, primary screen, biochemical, NADPH fluorescence (AID 623;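 active = NADPH fluorescence slope more negative than the mean of all samples by about 3 SD, 99.7% confidence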;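 also: fluorescence intensity change per second fitted from 20 to 320 s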); settings: Recombinant KvBeta, NADPH fluorescence decrease slope, 10 min; at 10 µM; stronger effect = lower value
# [6] = target: Muscarinic acetylcholine receptor M4 (Homo sapiens) (UniProt P08173); assay: compounds altering M4/GIRK thallium flux, either direction, primary screen, M4 allosteric agonist project, cell-based, HEK293 M4/GIRK, BTC-AM (AID 625;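 active = fluorescence slope after compound addition differing from the mean of all tested samples at 99.7% confidence, mostly higher but some lower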;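 also: thallium influx through GIRK channels coupled to M4 in HEK293 cells with BTC-AM dye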); settings: at 10 µM, actives lie on both sides
# Sequence of Muscarinic acetylcholine receptor M4 (Homo sapiens) (P08173 whole entry, looked up): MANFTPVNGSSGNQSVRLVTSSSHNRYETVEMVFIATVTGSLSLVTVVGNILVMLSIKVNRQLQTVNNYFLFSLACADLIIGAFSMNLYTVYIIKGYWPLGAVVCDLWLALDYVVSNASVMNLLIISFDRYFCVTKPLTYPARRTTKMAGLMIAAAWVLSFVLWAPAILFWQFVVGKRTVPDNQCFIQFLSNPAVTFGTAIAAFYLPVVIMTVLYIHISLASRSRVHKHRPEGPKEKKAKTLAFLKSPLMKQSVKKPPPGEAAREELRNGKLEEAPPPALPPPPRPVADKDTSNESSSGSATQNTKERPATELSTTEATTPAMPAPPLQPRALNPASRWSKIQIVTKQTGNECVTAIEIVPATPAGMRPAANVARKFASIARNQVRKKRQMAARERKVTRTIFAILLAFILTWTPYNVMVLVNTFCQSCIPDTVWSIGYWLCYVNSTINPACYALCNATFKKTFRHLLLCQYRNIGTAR
# Summary of the method: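 Material: M4/GIRK1/GIRK2 stable HEK293 cell line. Medium: pH 7.3 thallium assay buffer. Dosing: single compound concentration, 10 µM final. Schedule: 1 h dye loading, 2 min kinetic read. Measured by: kinetic fluorescence with BTC-AM dye. Read-out: post-addition slope, 15–24 s, of baseline-normalized fluorescence. Benchmarks: carbachol and DMSO controls.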
# [7] = inhibitors of Sendai virus-induced IRF3 signaling, primary screen, TLR/RLR signaling modifier project, cell-based, Sendai virus stimulus, luciferase, 10K MLSCN set (AID 602276;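 active = inhibition at or above 50% at 10 µM; inactive = inhibition below 50%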;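 also: firefly luciferase from ISG56 promoter only with Renilla not read in this screen; 0% = Sendai virus plus DMSO and 100% = medium plus DMSO without virus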); settings: HEK293 RL24 IRF3 luciferase reporter, at 10 µM, stronger effect = higher value
# [8] = inhibitors of poly I:C-induced TLR3 signaling, primary screen, cell-based, poly I:C stimulus, luciferase, 10K MLSCN set (AID 602277;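 active = inhibition of the reporter signal at or above 50%; inactive = inhibition below 50%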); settings: HEK293-TLR3 RL24 IRF3 luciferase reporter, at 10 µM, stronger effect = higher value
SMILES,cell count [1],inhibition [1],inhibition of aggregation [2],nuclei count [2] [%],inhibition [3],nuclei count [3] [%],fluorescence slope [4],NADPH fluorescence slope [5],fluorescence slope [6],inhibition [7],inhibition [8]
COc1ccccc1C(=O)Nc1ccc(N2CCN(S(C)(=O)=O)CC2)cc1,320,-6.8% (inactive),7% (inactive),127,18.3% (inactive),116,-0.242 (inactive),-2.5e-06 (inactive),0.00706 (inactive),-8.58% (inactive),-50.2% (inactive)
CCCCC(c1nnnn1C1CCCC1)N1CCN(C2CCCCC2)CC1 (stereo unspecified),625,-40.8% (inactive),-12% (inactive),100,-57.4% (inactive),111,-0.314 (inactive),-3.5e-05 (inactive),0.00481 (inactive),10% (inactive),39.4% (inactive)
CC1(C)CC(=O)c2cc(OCC(=O)NCCCN3CCN(c4ccccc4F)CC3)ccc2O1,398,5.8% (inactive),-2% (inactive),91.6,-156% (inactive),103,-0.366 (inactive),3e-05 (inactive),0.00645 (inactive),9.74% (inactive),2.15% (inactive)
O=C(O)CCc1ccc(-c2ccccc2)n1CC(=O)O,355,2.4% (inactive),-3.7% (inactive),112,-36.5% (inactive),114,-0.564 (inactive),-7.8e-05 (inactive),0.00623 (inactive),-9.35% (inactive),-25.1% (inactive)
N#Cc1cnc(SCC(=O)Nc2ccccc2C(F)(F)F)nc1N,743,2.2% (inactive),15.1% (inactive),102,-205% (inactive),121,-0.371 (inactive),5.4e-05 (inactive),0.00496 (inactive),14% (inactive),22.7% (inactive)
O=C(NCC1COCCO1)C1CCN(S(=O)(=O)c2ccccc2)CC1 (stereo unspecified),621,-9.6% (inactive),-7.6% (inactive),111,-28.6% (inactive),112,-0.557 (inactive),3.3e-05 (inactive),0.0061 (inactive),12% (inactive),0.992% (inactive)
CCOC(=O)c1nn(-c2sc(C(=O)OC)c(C)c2C(=O)OC)cc1O,449,-6.2% (inactive),1% (inactive),94.5,0.1% (inactive),108,-0.518 (inactive),-3.7e-05 (inactive),0.00503 (inactive),20.5% (inactive),24.1% (inactive)
O=C(COc1ccc(S(=O)(=O)N2CCCC2)cc1Cl)NC1CC1,349,5.7% (inactive),-1.8% (inactive),58.7,21.6% (inactive),98.3,-0.232 (inactive),-1.9e-05 (inactive),0.007 (inactive),15.4% (inactive),16.4% (inactive)
O=C(c1cnsn1)N1CCN(c2ccccn2)CC1,277,9.3% (inactive),4% (inactive),82.9,1.4% (inactive),95.4,-0.45 (inactive),-2.9e-05 (inactive),0.00527 (inactive),4.49% (inactive),-0.785% (inactive)
COc1ccc(S(=O)(=O)n2ccnc2)c2cccnc12,442,-21.1% (inactive),1% (inactive),82,20.6% (inactive),85.1,-0.358 (inactive),7.3e-05 (inactive),0.00671 (inactive),0.31% (inactive),8.74% (inactive)
CNC(=O)c1c(O)c2cccc3c2n(c1=O)CC3,446,-8.8% (inactive),-3.8% (inactive),57,-60.1% (inactive),99,-0.545 (inactive),-5.3e-05 (inactive),0.00595 (inactive),1.98% (inactive),-8.91% (inactive)
Nc1nnc(SCC(=O)N2CCc3ccccc32)n1-c1ccccc1,449,-3.6% (inactive),-2% (inactive),94.9,-79.9% (inactive),111,-0.542 (inactive),-4.3e-05 (inactive),0.00439 (inactive),17.7% (inactive),27.2% (inactive)
COc1ccc2c(c1OC)C(=O)OC2Nn1cncn1 (stereo unspecified),334,-9.5% (inactive),-11.1% (inactive),113,1.1% (inactive),108,-0.565 (inactive),1.7e-05 (inactive),0.00408 (inactive),15.9% (inactive),22.6% (inactive)
COc1ccc(OC)c(N(CC(=O)N2CCN(c3cc(Cl)ccc3C)CC2)S(C)(=O)=O)c1,497,-7.3% (inactive),23.1% (inactive),61.4,-13.6% (inactive),105,-0.572 (inactive),-5.2e-05 (inactive),0.00582 (inactive),17% (inactive),24.6% (inactive)
COc1ccc2c(=O)c3c(=O)n(Cc4ccco4)c(C(C)C)nc3oc2c1,436,-3.9% (inactive),-10.1% (inactive),91.7,-15.2% (inactive),107,-0.564 (inactive),-2.1e-05 (inactive),0.00474 (inactive),4.04% (inactive),9.95% (inactive)
Cc1ccc(NC2=NC(c3ccccc3)n3c(nc(C)cc3=O)N2)cc1 (stereo unspecified),568,-5.6% (inactive),-4.2% (inactive),89.6,-13% (inactive),90.9,-0.529 (inactive),3.4e-05 (inactive),0.00472 (inactive),14.2% (inactive),19.7% (inactive)
CCCCOc1ccc(-c2nnn(CC(=O)Nc3ncc(CC(=O)OCC)s3)n2)cc1,613,36.4% (active),18.6% (inactive),108,-79% (inactive),79.4,-0.4 (inactive),6.8e-06 (inactive),0.00855 (inactive),13.5% (inactive),23.8% (inactive)
COc1ccc(Cn2nnnc2C(c2ccncc2)N2CCOCC2)cc1 (stereo unspecified),543,0.5% (inactive),-5.2% (inactive),90.8,-90.6% (inactive),119,-0.608 (inactive),-1.7e-05 (inactive),0.00759 (inactive),7.51% (inactive),9.52% (inactive)
O=C(CSc1nc2ccccc2n1CC(=O)N1CCCC1)Nc1nccs1,676,1% (inactive),-9.6% (inactive),99.7,-3.7% (inactive),131,-0.484 (inactive),-0.000183 (inactive),0.00508 (inactive),2.67% (inactive),14% (inactive)
O=C(CCC(=O)N1CCN(S(=O)(=O)c2ccccc2)CC1)c1cccs1,633,-1.3% (inactive),-22.1% (inactive),102,-176% (inactive),153,-0.568 (inactive),-7e-05 (inactive),0.00592 (inactive),-5.43% (inactive),-3.56% (inactive)
COc1ccc(-c2nn(-c3ccccc3)cc2/C=N/n2cnnc2)cc1OC,737,0.7% (inactive),-17.1% (inactive),100,-74.5% (inactive),108,-0.464 (inactive),-6.1e-05 (inactive),0.00596 (inactive),1.15% (inactive),1.32% (inactive)
CCn1c(SCC(=O)N2CCCc3ccccc32)nnc1-c1cccs1,697,1.4% (inactive),4.3% (inactive),98.7,-172% (inactive),129,-0.531 (inactive),-2.4e-05 (inactive),0.00467 (inactive),14% (inactive),13.4% (inactive)
Cc1ccc(Oc2ccc(-c3nc(N)nc(N)n3)cc2)cc1,366,-6% (inactive),9% (inactive),105,-62.6% (inactive),125,-0.547 (inactive),-2.9e-05 (inactive),0.00425 (inactive),7.07% (inactive),11.6% (inactive)
CCCN(CCC)S(=O)(=O)c1ccc(C(=O)Nc2nnc(-c3cccc(OC)c3)o2)cc1,345,1.4% (inactive),13.6% (inactive),92.5,38.1% (inactive),107,-0.5 (inactive),-0.000148 (inactive),0.0064 (inactive),27.3% (inactive),23.2% (inactive)
CN(CC(=O)Nc1ccccc1Cl)C(=O)COC(=O)CNC(=O)c1ccc(Br)o1,436,-13.1% (inactive),-3.1% (inactive),115,-13.8% (inactive),107,-0.607 (inactive),2.6e-05 (inactive),0.00546 (inactive),15.4% (inactive),30.4% (inactive)
O=C(CN1C(=O)c2ccccc2C1=O)NCC1COc2ccccc2O1 (stereo unspecified),403,-0.8% (inactive),12.6% (inactive),101,50.3% (inactive),75.3,-0.477 (inactive),9.2e-05 (inactive),0.00703 (inactive),-12.5% (inactive),-10.2% (inactive)

# — PubChem BioAssay
